The text below walks through data of ChEMBL document CHEMBL2069215, “Synthesis and biological evaluation of novel triazoles and isoxazoles linked 2-phenyl benzothiazole as potential anticancer agents” (Bioorg Med Chem Lett, 2012).

Assay [1] relates to MCF-10A. Kind of assay: Cytotoxicity against human MCF10A cells after 24 hrs by MTT assay. Type of assay: cell-based. Background: Tetrazolium dyes change colour on reduction, which living cells bring about.
Assay [2] has as its system COLO 205. Nature of the assay: Cytotoxicity against human COLO205 cells after 24 hrs by MTT assay. It counts as functional, cell-based. To be noted: COLO 205, 24 h. A digest of the protocol: (§1)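 A549 lung adenocarcinoma, Colo-205 colon and MCF-7 breast carcinoma cells were exposed to compounds at 1 to 64 µM for 24 h. Viability was read by MTT assay, and IC50 values were derived from it.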

The subject of assay [3] is MCF7. Kind of assay: Cytotoxicity against human MCF7 cells after 24 hrs by MTT assay. Type of assay: functional, cell-based. To be noted: MCF7, 24 h. A digest of the protocol: as §1
Assay [4] relates to A549. Nature of the assay: Cytotoxicity against human A549 cells after 24 hrs by MTT assay. Type of assay: functional, cell-based. The conditions noted are these: A549, 24 h. A digest of the protocol:
as §1

The test system of assay [5] is COLO 205. Kind of assay: Cell cycle arrest in human COLO205 cells assessed as accumulation at G1 phase at 16 uM after 24 hrs by FACS analysis (reference value: 71.02 +/- 1.00%). It counts as functional. A digest of the protocol:
(§2)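 Colo-205 human colon cancer cells were exposed to 8 or 16 µM for 24 h alongside untreated controls. They were then analysed by flow cytometry (FACS) for cell-cycle distribution as percent of cells in G0, G1, S and G2/M. The G0 population was taken as apoptotic cells.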

Assay [6] has as its system COLO 205. Nature of the assay: Cell cycle arrest in human COLO205 cells assessed as accumulation at G1 phase at 8 uM after 24 hrs by FACS analysis (reference value: 71.02 +/- 1.00%). Type of assay: functional. The method in brief: as §2
In general terms: Flow cytometry measures light scatter and fluorescence of single cells or particles in a stream.

In assay [7] the test system is COLO 205. Kind of assay: Cell cycle arrest in human COLO205 cells assessed as accumulation at S phase at 16 uM after 24 hrs by FACS analysis (reference value: 3.56 +/- 0.40%). Type of assay: functional. A digest of the protocol: as §2
Assay [8] has as its system COLO 205. Kind of assay: Cell cycle arrest in human COLO205 cells assessed as accumulation at S phase at 8 uM after 24 hrs by FACS analysis (reference value: 3.56 +/- 0.40%). Type of assay: functional. A digest of the protocol: as §2
For assay [9], the system named is COLO 205. Nature of the assay: Cell cycle arrest in human COLO205 cells assessed as accumulation at G2/M phase at 8 uM after 24 hrs by FACS analysis (reference value: 23.09 +/- 1.01%). Type of assay: functional. A digest of the protocol: as §2
The test system of assay [10] is COLO 205. Nature of the assay: Cell cycle arrest in human COLO205 cells assessed as accumulation at G2/M phase at 16 uM after 24 hrs by FACS analysis (reference value: 23.09 +/- 1.01%). It counts as functional. A digest of the protocol:
as §2

For assay [11], the system named is COLO 205. Kind of assay: Induction of apoptosis in human COLO205 cells assessed as accumulation at G0 phase at 8 uM after 24 hrs by FACS analysis (reference value: 2.28%). It counts as functional. A digest of the protocol: as §2
Assay [12] relates to COLO 205. Nature of the assay: Induction of apoptosis in human COLO205 cells assessed as accumulation at G0 phase at 16 uM after 24 hrs by FACS analysis (reference value: 2.28%). It counts as functional. A digest of the protocol:
as §2

Assay [13] concerns COLO 205. Nature of the assay: Induction of apoptosis in human COLO205 cells assessed as increase in caspase 3 expression at 8 uM after 24 hrs by Western blot analysis. Type of assay: functional, cell-based. A digest of the protocol: (§3)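 Colo-205 cells were treated at 8 or 16 µM for 24 h and lysed. Western blots of the lysates were probed with antibodies to procaspase-8, procaspase-9, active caspase-3 and cleaved (active) PARP.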
In general terms: Immunoblotting shows a protein as a band on a membrane.

Assay [14] relates to COLO 205. Nature of the assay: Induction of apoptosis in human COLO205 cells assessed as increase in PARP expression at 8 uM after 24 hrs by Western blot analysis. It counts as functional, cell-based. A digest of the protocol: as §3
The test system of assay [15] is COLO 205. Kind of assay: Induction of apoptosis in human COLO205 cells assessed as degradation of procaspase 8 at 8 uM after 24 hrs by Western blot analysis. Type of assay: functional, cell-based. The method in brief: as §3
Assay [16] relates to COLO 205. Kind of assay: Induction of apoptosis in human COLO205 cells assessed as degradation of procaspase 9 at 8 uM after 24 hrs by Western blot analysis. It counts as functional, cell-based. The method in brief:
as §3

As usually defined, the pIC50 is the IC50 on a negative log10 scale, so that one unit is a factor of ten. A lower pIC50 goes with a high IC50.

pIC50: −log10 of the molar value. Calls of active or inactive are those of the source. The calls are words filed in the database; no cut-off is given here.

As to `Clc1ccc(-c2cc(COc3ccccc3-c3nc4ccccc4s3)on2)cc1`, the pIC50 is 4.41 in [1], 4.78 in assay [2], 4.62 in assay [3] and 4.73 in assay [4].
Take `COc1ccc(-c2nc3cc(F)ccc3s2)cc1OC`: the Activity in assay [5] came out at 52.82%; in assay [6] it was 70.04%; in assay [7], 4.31%; in assay [8], 3.21%; in assay [9] it was 22.5%; in assay [10], 15.6%. Further, the Activity in assay [11] turned out to be 4.15%; in assay [12] it was 27.17%. The pIC50 in assay [1] is 4.60; in assay [2], 4.86; in assay [3] it was 4.69; in assay [4] it was 4.80.
Consider `Fc1ccc(-n2cc(COc3ccccc3-c3nc4ccccc4s3)nn2)cc1`, for which the pIC50 in [1] was 4.48; in [2], 4.72; in [3] it was 4.58; in assay [4], 4.63.
For `Brc1ccc(-c2cc(COc3ccccc3-c3nc4ccccc4s3)on2)cc1`, in that order: 4.53, 4.78, 4.70 and 4.72.
For `COc1cc(-c2cc(COc3ccccc3-c3nc4ccccc4s3)on2)cc(OC)c1OC`, in that order: 4.37, 4.76, 4.59 and 4.64.
For `Fc1ccccc1-c1cc(COc2ccccc2-c2nc3ccccc3s2)on1`, in that order: 4.37, 4.74, 4.62 and 4.65.
Turning to `COc1ccc(-c2cc(COc3ccccc3-c3nc4ccccc4s3)on2)cc1`, the negative logarithm of the IC50 (pIC50) in assay [1] was 4.47; in assay [2], 4.68; in assay [3] it was 4.65; in assay [4] it was 4.62.
For `Cc1ccc(-c2cc(COc3ccccc3-c3nc4ccccc4s3)on2)cc1`, in that order: 4.58, 4.85, 4.56 and 4.79.
For `c1ccc(-n2cc(COc3ccccc3-c3nc4ccccc4s3)nn2)cc1`, in that order: 4.44, 4.78, 4.58 and 4.78.
For `FC(F)(F)Oc1ccc(-c2cc(COc3ccccc3-c3nc4ccccc4s3)on2)cc1`, in that order: 4.36, 4.70, 4.57 and 4.62.
For the molecule `FC(F)(F)C(F)(F)C(F)(F)C(F)(F)C(F)(F)C(F)(F)CCn1cc(COc2ccccc2-c2nc3ccccc3s2)nn1`, the Activity was 61.36% in assay [5]; 73.66% in assay [6]; 4.42% in [7]; 3.09% in [8]; 20.53% in assay [9]; 22.3% in assay [10]. In addition, the Activity in assay [11] is reported as 2.72%; in assay [12], 11.91%. In addition, the negative-log IC50 (pIC50) in assay [1] was 4.46; in assay [2], 4.85; in assay [3], 4.70; in [4] it was 4.82.
`FC(F)(F)C(F)(F)C(F)(F)C(F)(F)C(F)(F)C(F)(F)C(F)(F)C(F)(F)CCn1cc(COc2ccccc2-c2nc3ccccc3s2)nn1`: the Activity in assay [5] came out at 46.57%; in assay [6] it was 72%; in assay [7] it was 3.79%; in assay [8], 4.43%; in assay [9], 20.22%; in assay [10], 15.18%. Besides, the Activity turned out to be 3.3% in [11] and 34.45% in assay [12]. Also, the pIC50 in assay [1] was 4.48; in [2], 4.91; in assay [3] it was 4.72; in assay [4] it was 4.88.
As to `FC(F)(F)c1cccc(-n2cc(COc3ccccc3-c3nc4ccccc4s3)nn2)c1`, the Activity stood at 45.77% in assay [5]; 70.91% in assay [6]; 2.68% in [7]; 3.37% in assay [8]; 21.68% in assay [9]; 10.67% in assay [10]. Moreover, the results for the Activity in assay [11] and in assay [12] were 4.02% and 40.7%, respectively. The outcome in [13], in assay [14], in [15] and in assay [16] was Active. Also, the pIC50 in assay [1] was 4.51; in [2], 4.97; in assay [3] it was 4.72; in assay [4], 4.96.
For the molecule `Fc1ccc(-n2cc(COc3ccccc3-c3nc4ccccc4s3)nn2)cc1Cl`, the pIC50 is 4.58 in [1], 4.84 in [2], 4.56 in assay [3] and 4.79 in assay [4].
